Converted amounts (≈) assume the structure as drawn. The source made the active and inactive calls. The calls are words filed in the database; no cut-off is given here.
What was measured:
Meloidogyne incognita [1] = assay: Nematicidal activity against second-stage juveniles of Meloidogyne incognita (root-knot nematode) after 1 day by inverted microscopic analysis; format: functional, organism-based; conditions: 24 h
In short: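 Stocks in methanol, diluted with water/Tween; double-strength solutions mixed 1:1 with 25 J2 per well (methanol ≤1% final), covered, dark, 28 °C, 1 day. Controls: water and water/Tween 0.2%. Paralysis corrected for water-control mortality; five replicates, experiment run twice; EC50 from log-logistic nonlinear regression.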

Meloidogyne incognita [2] = assay: Nematicidal activity against second-stage juveniles of Meloidogyne incognita (root-knot nematode) after 1 hr by inverted microscopic analysis; format: functional
In short: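 J2 motility assay: methanol stocks diluted in water/Tween, mixed 1:1 with 25 J2 per well (methanol ≤1% final), kept covered in dark at 28 °C; paralysis scored at 1 h over a concentration range to give EC100. Water and water/Tween 0.2% controls; five replicates, repeated twice.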

Meloidogyne incognita [3] = assay: Nematicidal activity against second-stage juveniles of Meloidogyne incognita (root-knot nematode) assessed as smooth/stretched cuticle at […] by scanning electron microscopic analysis; format: functional, organism-based
In short: (§1)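 J2 juveniles were exposed to the aldehyde, with untreated J2 as negative controls. They were postfixed in 1% osmium tetroxide in 0.1 M cacodylate buffer for 1 h, washed in distilled water, and frozen in slush nitrogen. They were then freeze-dried under vacuum overnight (−70 °C rising to room temperature), sputter-coated with 10 nm gold and imaged by secondary-electron SEM at 15 kV.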

Meloidogyne incognita [4] = assay: Nematicidal activity against second-stage juveniles of Meloidogyne incognita (root-knot nematode) assessed as macroscopic fracture on cuticle at […] by scanning electron microscopic analysis; format: functional, organism-based; in short: as §1
Meloidogyne incognita [5] = assay: Nematicidal activity against second-stage juveniles of Meloidogyne incognita (root-knot nematode) assessed as microscopic fracture on cuticle at […] by scanning electron microscopic analysis; format: functional, organism-based; in short: as §1
[6] = biological target: T1, Collagen (Meloidogyne javanica) (UniProt O01945); assay: Covalent binding to Meloidogyne javanica (root-knot nematode) collagen 3 assessed as compound-protein adduct formation at 5 mM by HPLC-ESI-MS analysis
T1 sequence (whole entry): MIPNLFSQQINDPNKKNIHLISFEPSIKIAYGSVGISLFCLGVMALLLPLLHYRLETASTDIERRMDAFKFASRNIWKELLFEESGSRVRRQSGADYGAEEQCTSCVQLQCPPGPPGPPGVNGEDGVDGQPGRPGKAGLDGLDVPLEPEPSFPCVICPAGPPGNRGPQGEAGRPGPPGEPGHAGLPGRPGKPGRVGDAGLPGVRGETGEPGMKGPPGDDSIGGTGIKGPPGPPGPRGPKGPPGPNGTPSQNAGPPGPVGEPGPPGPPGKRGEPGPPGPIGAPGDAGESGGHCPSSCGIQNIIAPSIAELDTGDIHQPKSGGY
In short: (§2)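 Aldehyde (final 1, 5 or 15 mM) incubated with probe peptide (0.5 mM) in 100 mM Tris-HCl pH 7.4, 25 °C, dark, 24 h, duplicate; stopped with TFA (0.1% final). Diluted in 0.1% TFA, analysed by HPLC-ESI-MS (C18, TFA water/acetonitrile gradient). Adducts quantified label-free as relative XIC peak area of each derivative versus sum of all derivatives; peptide-only control.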

[7] = biological target: T1, Collagen (Meloidogyne javanica); assay: Covalent binding to Meloidogyne javanica (root-knot nematode) collagen 3 assessed as compound-protein adduct formation at 1 mM by HPLC-ESI-MS analysis; in short: as §2
[8] = biological target: T1, Collagen (Meloidogyne javanica); assay: Covalent binding to Meloidogyne javanica (root-knot nematode) collagen 3 assessed as compound-protein adduct formation at 15 mM by HPLC-ESI-MS analysis; in short: as §2

SMILES | EC50 (Meloidogyne incognita [1]) [µg/mL] | EC100 (Meloidogyne incognita [2]) [mg/L] | further results
CCc1ccc(O)c(C=O)c1 | 53 (≈ 353 µM) | >100 | –
CCCCCCCCCCCCCCCc1ccc(C=O)c(O)c1 | > 1000 | >1000 | –
CCCCC/C=C/C=C/C=O | 12 (≈ 78.8 µM) | >20 | Activity (Meloidogyne incognita [3]): Active; Activity (Meloidogyne incognita [4]): Active; Activity (Meloidogyne incognita [5]): inactive
COc1ccccc1C=O [2-METHOXYBENZALDEHYDE] | > 1000 | >1000 | Activity [6]: 77%; Activity [7]: 74%
O=Cc1ccc2ccccc2c1 [2-NAPHTHALDEHYDE] | 13 (≈ 83.2 µM) | >75 | –
O=Cc1ccccc1[N+](=O)[O-] [2-NITROBENZALDEHYDE] | 120 (≈ 794 µM) | >200 | –
COc1ccc(C=O)cc1OC [3,4-DIMETHOXYBENZALDEHYDE] | > 1000 | >1000 | Activity [6]: 70%; Activity [7]: 65%
CC(=O)c1ccc2c(c1)OCO2 [3,4-METHYLENDIOXY ACETOPHENONE] | > 500 | >500 | –
O=Cc1cccc(C(=O)O)c1 [3-FORMYLBENZOIC ACID] | > 1000 | >1000 | –
O=Cc1cccc(O)c1 [3-HYDROXYBENZALDEHYDE] | 31 (≈ 254 µM) | >250 | –
O=Cc1ccc(O)cc1 [4-HYDROXYBENZALDEHYDE] | 75 (≈ 614 µM) | 500 | –
O=Cc1ccccc1 [BENZALDEHYDE] | > 250 | >100 | Activity [6]: 0%; Activity [8]: 6%; Activity [7]: 0%
Oc1ccccc1O [CATECHOL] | > 500 | >500 | –
O=C(O)/C=C/c1ccccc1 [CINNAMIC ACID] | > 250 | >250 | –
O=C/C=C\c1ccccc1 [CINNAMIC ALDEHYDE] | 12 (≈ 90.8 µM) | >250 | –
CC(C)=CCC/C(C)=C/C=O [CITRAL] | 72 (≈ 473 µM) | >250 | –
CCOP(=O)(SC(C)CC)N1CCSC1=O (configuration not stated) [FOSTHIAZATE] | – | 3 | –
O=Cc1ccco1 [FURFURAL] | 8 (≈ 83.3 µM) | 11 | –
O=Cc1ccccc1O[C@@H]1O[C@H](CO)[C@@H](O)[C@H](O)[C@H]1O [HELICIN] | > 250 | >250 | –
O=Cc1cccc(C=O)c1 [ISOPHTHALIC DICARBOXALDEHYDE] | 15 (≈ 112 µM) | >100 | Activity [6]: 0%; Activity [8]: 0%; Activity [7]: 1%
c1ccc([C@H]2CN3CCSC3=N2)cc1 [LEVAMISOLE] | 4 (≈ 19.6 µM) | >20 | –
COC(=O)c1ccccc1O [METHYL SALICYLATE] | > 1000 | >1000 | –
O=Cc1ccccc1C=O [ORTHO-PHTHALALDEHYDE] | 11 (≈ 82 µM) | >50 | –
C[C@@H]1O[C@@H](O[C@H]2C[C@@H](O)[C@]3(CO)[C@H]4[C@H](O)C[C@]5(C)[C@@H](C6=CC(=O)OC6)CC[C@]5(O)[C@@H]4CC[C@]3(O)C2)[C@H](O)[C@H](O)[C@H]1O [OUABAIN] | > 1000 | >1000 | –
O=CCc1ccccc1 [PHENYLACETALDEHYDE] | 167 (≈ 1390 µM) | 1000 | –
O=Cc1ccc2c(c1)OCO2 [PIPERONAL] | 44 (≈ 293 µM) | >100 | Activity [6]: 30%; Activity [7]: 5%
O=Cc1ccc(O)c(O)c1 [PROTOCATECHUALDEHYDE] | > 1000 | >1000 | Activity [6]: 89%; Activity [8]: 73%; Activity [7]: 72%
Cn1c2cccc(=O)c-2nc2ccccc21 [PYOCYANIN] | 72 (≈ 342 µM) | >250 | –
O=Cc1ccccc1O [SALICYLADEHYDE] | 11 (≈ 90.1 µM) | >25 | Activity (Meloidogyne incognita [3]): Active; Activity [6]: 57%; Activity (Meloidogyne incognita [4]): Active; Activity [7]: 61%; Activity (Meloidogyne incognita [5]): inactive
COc1cc(C=O)ccc1O [VANILLIN] | > 1000 | >1000 | –

Reference: ChEMBL document CHEMBL3045766, “Potent nematicidal activity of phthalaldehyde, salicylaldehyde, and cinnamic aldehyde against Meloidogyne incognita” (J Agric Food Chem, 2013)
